Reference: ChEMBL document CHEMBL1833835, “Synthesis and evaluation of the anti parasitic activity of aromatic nitro compounds” (Eur J Med Chem, 2011)

Columns and labels:
Trypanosoma cruzi [1] = assay: Trypanocidal activity against intracellular amastigote form of Trypanosoma cruzi Tulahuen expressing beta-galactosidase infected in mouse L929 cells after 7 days by microplate reader analysis; format: functional, organism-based; conditions: L929, 168 h
Trypanosoma cruzi [2] = assay: Trypanocidal activity against intracellular trypomastigote form of Trypanosoma cruzi Tulahuen expressing beta-galactosidase infected in mouse L929 cells after 7 days by microplate reader analysis; format: functional, organism-based; conditions: L929, 168 h
Leishmania amazonensis = assay: Antiparasitic activity against promastigote form of Leishmania amazonensis IFLA/BR/67/PH8 after 48 hrs by MTT assay; format: functional, organism-based; conditions: IFLA/BR/67/PH8, 48 h
Procedure, shortened: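 Promastigotes kept at 23 °C in Schneider's medium with 20% heat-inactivated FCS, pH 7.2; plated at 1 × 10⁷/well. Screening at 100 µM in triplicate, then six-point dilutions in duplicate for compounds exceeding 50% inhibition. After 48 h, MTT added for 4 h, stopped with isopropanol/SDS, OD 570 nm read; IC50 from curve; three independent experiments.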

PBMC = assay: Inhibition of cell proliferation of phytohemagglutinin-induced human PBMC; format: cell-based
[3] = Selectivity index, ratio of IC50 for human PBMC to IC50 for Leishmania amazonensis IFLA/BR/67/PH8
Procedure, shortened: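 Ratio of PBMC proliferation IC50 (PHA-stimulated, MTT, 48 h) to promastigote IC50 (MTT, 48 h).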

Structure (SMILES)	IC50 (Trypanosoma cruzi [1])	IC50 (Trypanosoma cruzi [2])	IC50 (Leishmania amazonensis)	IC50 (PBMC)	Ratio IC50 [3]
COC(=O)c1ccc(CBr)c([N+](=O)[O-])c1	> 1000 µM	> 500 µM	39.3 µM	44.1 µM	1.1
O=C(O)c1ccc(CBr)c([N+](=O)[O-])c1	> 1000 µM	> 500 µM	> 100 µM	344 µM	<3.4
O=C(O)c1ccc(CO)c([N+](=O)[O-])c1	> 1000 µM		> 100 µM		
O=C(NCCO)c1ccc(CCl)c([N+](=O)[O-])c1	> 1000 µM		59.5 µM	960 µM	16.1
O=C(NCCO)c1ccc(CCl)cc1	> 1000 µM		> 100 µM	330 µM	<3.3
O=C(NCCO)c1ccc(CBr)c([N+](=O)[O-])c1	> 1000 µM		23.1 µM	53.9 µM	2.3
O=C(O)c1ccc(CBr)cc1	> 1000 µM	> 500 µM	> 100 µM	88.8 µM	<0.9
O=C(NCCCl)c1ccc(CCl)c([N+](=O)[O-])c1	> 1000 µM		50.6 µM	1100 µM	21.7
O=C(Cn1ccnc1[N+](=O)[O-])NCc1ccccc1 [BENZNIDAZOLE]	3.8 µM				
